Reference: ChEMBL document CHEMBL3244208, “Quantitative structure-activity relationships for 5-substituted 8-hydroxyquinolines as inhibitors of dental plaque” (J Med Chem, 1977)

Assays:
Streptococcus mutans = assay: Antibacterial activity against Streptococcus mutans No.6715 assessed as inhibition of bacterial growth after 24 to 48 hrs by spectrophotometric analysis; type: functional; conditions: for MIC: Streptococcus mutans, No.6715
Method in brief: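 S. mutans No. 6715, pure plaque-forming strain; media inoculated with 0.20 ml of a 24-h culture. Incubated anaerobically at 37 °C. Growth was read spectrophotometrically (% T) at 24 and 48 h. Dilution series run in sets of five tubes. MIC (molar) was taken as the lowest drug level whose tubes read above 60% T at 24 h.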

[1] = Ionization constant, pKa of 8-hydroxyl group of the compound at 1 mM by potentiometric analysis; type: physicochemical
Method in brief: (§1)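 Potentiometric titration of 10⁻³ M test solutions in ethanol (95%)–water mixtures of varying proportion, 100 ml per titration, at 25 ± 0.1 °C under nitrogen with stirring. Titrant added in 0.25-ml aliquots, with stirring and gas stopped for each pH reading. Acidic function titrated with 0.02 N KOH, basic function with 0.02 N HCl. Boiled distilled, deionized water used for dilutions.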

[2] = 1-Octanol-water partition coefficient, log P of the compound by spectrophotometer analysis corrected for ionization; type: physicochemical
Method in brief: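 Octanol-water log P was measured by the shake-flask method: UV-spectrophotometric assay of one phase, the other by difference, at least triplicate runs with different sample amounts, averaged. The measured log P was then corrected for ionization.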

[3] = Ionization constant, pKa of quinoline nitrogen group of the compound at 1 mM by potentiometric analysis; type: physicochemical; method in brief: as §1
[4] = 1-Octanol-water partition coefficient, log P of the compound by spectrophotometer analysis; type: physicochemical
Method in brief: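 Shake-flask partition between 1-octanol and water. Phase-volume ratio and sample amount set so that test-layer absorbance after partitioning fell between 0.2 and 0.9 in a 1-cm cell. The solute was measured by UV spectrophotometry in one layer only, and the other layer was obtained by difference. P = C_octanol/C_water. At least triplicate runs with different sample amounts, log P averaged.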

[5] = Ionization constant, pKa of substituent at 5th position of the compound at 1 mM by potentiometric analysis; type: physicochemical; method in brief: as §1

Row | Compound | log(1/MIC) (Streptococcus mutans) | MIC (Streptococcus mutans) [µM] | pKa at 1000 µM [1] | logP [2] | pKa at 1000 µM [3] | logP [4] | pKa at 1000 µM [5]
1 | COc1ccc(O)c2ncccc12.Cl | -1.602 | 40 |  |  |  |  | 
2 | Cl.O=Cc1ccc(O)c2ncccc12 | -0.778 | 6 |  |  |  |  | 
3 | CC(=O)c1ccc(O)c2ncccc12.Cl | -0.602 | 4 |  |  |  |  | 
4 | O=[N+]([O-])c1ccc(O)c2ncccc12 [NITROXOLINE] |  |  | 5.97 | 0.11 | 3.68 | -1.17 | 
5 | Oc1ccc(Cl)c2cccnc12 [CLOXYQUIN] |  |  | 8.7 | 2.94 | 3.8 | 2.91 | 
6 | CC(=O)c1ccc(O)c2ncccc12 |  |  | 7.62 | 1.96 | 4.07 |  | 
7 | COc1ccc(O)c2ncccc12 |  |  | 9.96 | 2.1 | 4.84 | 2.1 | 
8 | Cl.Oc1ccc(I)c2cccnc12 | -0.602 | 4 |  |  |  |  | 
9 | Cl.O=[N+]([O-])c1ccc(O)c2ncccc12 | -1.903 | 80 |  |  |  |  | 
10 | Oc1cccc2cccnc12 [OXYQUINOLINE] |  |  | 9.64 | 1.95 | 5.14 |  | 
11 | Oc1ccc(I)c2cccnc12 |  |  | 8.31 | 3.29 | 4.43 |  | 
12 | O=Cc1ccc(O)c2ncccc12 |  |  | 7.01 | 2.07 | 4.42 |  | 
13 | Cl.Oc1cccc2cccnc12 | -0.301 | 2 |  |  |  |  | 
14 | Cl.Oc1ccc(Cl)c2cccnc12 | -0.301 | 2 |  |  |  |  | 

Results, then the molecule that gave them:

Row | log(1/MIC) (Streptococcus mutans) | MIC (Streptococcus mutans) [µM] | pKa at 1000 µM [1] | logP [2] | pKa at 1000 µM [3] | logP [4] | pKa at 1000 µM [5] | Compound
15 | -1.602 | 40 |  |  |  |  |  | CCN(CC)Cc1ccc(O)c2ncccc12.Cl
16 |  |  | 9.53 | 1 | 4.93 | 1 |  | OCc1ccc(O)c2ncccc12
17 | -2.903 | 800 |  |  |  |  |  | COC(=O)Cc1ccc(O)c2ncccc12.Cl
18 | -1.602 | 40 |  |  |  |  |  | CN(C)Cc1ccc(O)c2ncccc12.Cl
19 |  |  | 9.19 | 4.41 | 4.48 | 1.41 | 9.32 | CCN(CC)Cc1ccc(O)c2ncccc12
20 |  |  | 9.46 | 2.37 | 4.47 | 1.06 | 8.66 | CN(C)Cc1ccc(O)c2ncccc12
21 |  |  | 9.92 | 2.38 | 5.25 | 2.38 |  | Cc1ccc(O)c2ncccc12 [TILIQUINOL]
22 |  |  | 9.25 | 1.82 | 4.3 |  |  | N#CCc1ccc(O)c2ncccc12
23 | -2.903 | 800 |  |  |  |  |  | CCOC(=O)Cc1ccc(O)c2ncccc12.Cl
24 | -1.778 | 60 |  |  |  |  |  | Cl.N#CCc1ccc(O)c2ncccc12
25 | -1.301 | 20 |  |  |  |  |  | Cc1ccc(O)c2ncccc12.Cl
26 |  |  | 9.4 | 2.27 | 4.72 |  |  | CCOC(=O)Cc1ccc(O)c2ncccc12
27 |  |  | 9.46 |  | 4.72 |  |  | COC(=O)Cc1ccc(O)c2ncccc12
28 | -2 | 100 |  |  |  |  |  | Cl.OCc1ccc(O)c2ncccc12
